HSV augment: enhancers of HSV replication in host cells, fold increase, host cell viability; HSV replication augmentation in cells; maximum fold increase; 220,000 tested, 0.005% active; AID 1956, 2009; in the data active = maximum fold increase above about 1.5; tested in PC3 cells
Rce1 inh: yeast Rce1p protease inhibitors, primary screen, biochemical, fluorescence, cell-free homogeneous; CAAX prenyl protease 2 (Saccharomyces cerevisiae (strain ATCC 204508 / S288c)), Q03530; yeast membranes, quenched prenylated peptide cleavage fluorescence; calls only; 290,000 tested, 0.27% active;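 active = fall in fluorescence gain of 50% or more versus controls, with final raw signal at or below 3038400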;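 also: plate controls were neutral control wells for no effect and wells lacking membranes for full effect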
GSK3A inh: blockers of GSK3A enzyme activity – biochemical, luminescence, cell-free homogeneous, HTS, primary screen | GSK-3 alpha kinase, ADP-Glo luminescence, 60 min | inhibition, % at 10 µM | 320,000 tested, 0.1% active;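 active = more than half of replicates show inhibition above 20%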;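 also: GST-tagged GSK-3 alpha with peptide substrate and 25 µM ATP; 0% = DMSO neutral wells and 100% = GW8510 positive control wells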
Target sequence (P49840 whole entry, looked up): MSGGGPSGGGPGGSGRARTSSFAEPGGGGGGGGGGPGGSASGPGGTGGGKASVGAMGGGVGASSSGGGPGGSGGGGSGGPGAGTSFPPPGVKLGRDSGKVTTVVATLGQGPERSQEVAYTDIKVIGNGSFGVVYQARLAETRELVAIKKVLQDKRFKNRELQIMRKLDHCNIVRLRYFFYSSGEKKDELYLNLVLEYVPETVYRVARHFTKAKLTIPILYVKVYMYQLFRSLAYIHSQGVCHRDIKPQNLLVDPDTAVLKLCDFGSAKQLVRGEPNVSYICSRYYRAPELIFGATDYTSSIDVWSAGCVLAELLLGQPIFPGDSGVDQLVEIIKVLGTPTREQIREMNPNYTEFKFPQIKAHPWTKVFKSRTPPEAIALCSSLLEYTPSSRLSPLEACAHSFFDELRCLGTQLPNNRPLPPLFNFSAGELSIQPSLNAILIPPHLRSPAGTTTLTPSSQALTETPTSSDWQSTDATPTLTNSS
GSK3beta inhib: human GSK3beta kinase inhibitors, primary screen, biochemical, cell-free homogeneous, HTS. Glycogen synthase kinase-3 beta (Homo sapiens), P49841. GST-GSK3beta kinase, ADP-Glo luminescence, 60 min; stronger effect = lower value. activity score (negative = inhibition), % at 10 µM. 300,000 tested, 0.038% active. AID 2097, 2009;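 active = more than half of replicate wells score below -50%, meaning over 50% inhibition versus plate controls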;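 also: 0% = median DMSO wells and -100% = median GW8510 positive control wells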
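test system = GST-tagged human GSK3beta kinase, cell-free | reagent = 25 µM ATP with peptide substrate | dosing = one dose of 10 µM per compound | schedule = 60 min reaction, RT | detection = luminescent ADP-Glo measurement of ADP formed | control set = DMSO neutral wells and GW8510 at 20 µM as positive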
Hep lipid drop: inhibitors of hepatocyte lipid droplet formation, primary screen, imaging, high-throughput imaging, BODIPY stain; inhibition, % at 6.5 µM; AML12 mouse hepatocytes, oleate lipid droplets; 240,000 tested, 0.4% active; AID 1656, 2009;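 active = lipid droplet intensity inhibited by at least 50%, with more than 500 cells counted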
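Assay system: AML12 hepatocytes (mouse) / Also added: 100 µM oleic acid challenge / Times: overnight treatment with compound plus oleate / Detection: high-content imaging of BODIPY-stained droplets and DAPI nuclei / Evaluation: % inhibition of lipid droplet signal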
STK33 kinase inh: inhibitors of purified STK33 kinase, primary screen, biochemical, ADP-Glo luminescence, homogeneous, cell-free | Serine/threonine-protein kinase 33 (Homo sapiens), Q9BYT3 | MBP phosphorylation | inhibition, % at 10 µM | 320,000 tested, 0.073% active;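 active = inhibition at or above 25%, using the most active replicate where run in duplicate; inactive = inhibition below 25%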
Hep lipid conf: hepatocyte lipid droplet accumulation inhibitors, confirmation, imaging, AML12 mouse hepatocytes, single concentration, high-content; shares compounds with Hep lipid drop; BODIPY lipid droplet imaging; droplets induced with 100 µM oleic acid; inhibition, % at 5.2 µM; 870 tested, 65% active; AID 463183, 2010;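 active = inhibition of lipid droplet metric at least 50%, with more than 300 cells in each of four replicates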;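 also: plate controls were DMSO with oleic acid for no effect and 5 µM Triacsin-C for full effect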
AML12 tox img: AML12 hepatocyte cytotoxicity, counter-screen for hepatic lipid droplet formation project, imaging, DAPI nuclear morphology imaging. shares compounds with Hep lipid drop. AML12 mouse hepatocytes; stronger effect = higher value; cells fed 100 µM oleate overnight. z-score at 5 µM. 870 tested, 3% active. AID 463200, 2010; in the data active = z-score above about 6.3;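 also: compound exposure lasted overnight at 37 °C before fixation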
AML12 tox conf: AML12 hepatocyte cytotoxicity, confirmation, cytotoxicity control for hepatic lipid droplet formation project, cell-based, single concentration. AML12 mouse hepatocyte viability, ATP luminescence; cells loaded with 100 µM oleic acid. cytotoxicity, % at 50 µM. shares compounds with Hep lipid drop. 530 tested, under 10 active;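 active = cytotoxicity above 50% in each of four replicates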;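 also: compound exposure lasted overnight at 37 °C before the ATP read; 0% = DMSO-treated cells and 100% = wells with no cells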
* = called active by the depositor; i = inactive; . = not tested or not shown. Compounds with a hit are over-represented: about 0.7% of the library has one in this group of screens.

SMILES	HSV augment	Rce1 inh	GSK3A inh	GSK3beta inhib	Hep lipid drop	STK33 kinase inh	Hep lipid conf	AML12 tox img	AML12 tox conf
CCOc1ccc(CCNC(=O)Nc2ccccc2C)cc1OCC	.	i	-1	-3	104*	1	101*	0.0074	7
COc1cccc(N=Nc2ccc3ccccc3c2O)c1	.	i	0	0	75*	0	70	-0.23	61*
Cc1cc(NS(=O)(=O)c2ccc(NC(=O)CCCOc3ccccc3C)cc2)no1	.	i	-3	2	10	-2	.	.	.
O=C(CSC1=NC2(CCCCCC2)N=C1c1ccccc1)Nc1ccc2c(c1)OCCO2	.	i	.	1	59*	-2	69*	-0.48	-23
Cc1ccc(/C=C2\SC(N)=NC2=O)s1	i	i	-2	3	-11	1	.	.	.
COc1cccc(C(=O)NC(=S)Nc2nnn(C)n2)c1	i	i	-2	0	4	-1	.	.	.
CC(C)(C)NS(=O)(=O)c1cc(C(=O)Nc2sccc2C#N)ccc1Cl	i	i	-4	3	44	-1	.	.	.
CCOC(=O)N1CCN(C(=O)CSCC(=O)Nc2nc(-c3ccc(-c4ccccc4)cc3)cs2)CC1	i	i	0	-1	82*	-2	76*	0.13	42
Nc1cc(Nc2ccccc2)c2nonc2c1[N+](=O)[O-]	.	i	1	3	101*	-2	110*	0.69	3
Oc1c(N=Nc2ccc(F)cc2)ccc2ccccc12	.	i	3	0	71*	1	96*	1	64*
CCOC(=O)c1c(C)[nH]c(N=Nc2ccccc2C)c1C	i	i	-6	3	68*	-1	106*	-0.67	11
C=CCOc1ccc(/C=N/NC(=O)c2cc3c(OC)cc(OC)cc3[nH]2)cc1	.	i	-1	1	56*	0	51	2.3	.
CCC1=C[C@H]2CN(C1)Cc1c([nH]c3ccccc13)[C@@](C(=O)OC)(c1cc3c(cc1OC)N(C)[C@H]1[C@@](O)(C(=O)OC)[C@H](OC(C)=O)[C@]4(CC)C=CCN5CC[C@]31[C@@H]54)C2	i	.	.	.	.	.	.	.	.
CCCCn1c(SCC(=O)Nc2cc(C(F)(F)F)cc(C(F)(F)F)c2)nnc1C(CC)N(C)C (stereo unspecified)	i	i	-1	-1	78*	0	107*	-0.35	17
COc1ccccc1N=Nc1c(C)[nH]n(-c2ccccc2)c1=O	.	i	-7	0	56*	-2	4	0.029	.
CCOc1ccc(CCNC(=O)Cn2cccc2C(=O)c2ccccc2C)cc1OCC	i	i	0	-4	101*	-2	109*	0.29	16
Cc1sc2ncnc(N3CCC(C(=O)Nc4ccc(OC(F)F)c(Cl)c4)CC3)c2c1C	.	.	0	.	.	-1	.	.	.
CCOc1ccc(CCNC(=O)CS(=O)Cc2nc(-c3ccc(OC)c(OC)c3)oc2C)cc1OCC (stereo unspecified)	.	i	-2	0	58*	-1	74*	-0.34	17
COc1ccc(-c2nn(-c3ccccc3)cc2/C=N/NS(=O)(=O)c2ccccc2)cc1	.	i	-2	-1	.	3	.	.	.
CCc1nnc(NC(=O)CN2CCC(O)(c3ccccc3OC)CC2)s1	i	i	-1	2	.	0	.	.	.
CCOc1ccc(C(=O)OCC(=O)Nc2ccc(SC(F)F)cc2)cc1OCC	i	i	-3	4	51*	-2	72*	-0.6	.
Cc1cc2c(cc1S(=O)(=O)Nc1ccc(F)cc1)n(C)c(=O)c(=O)n2C	.	i	0	5	40	-2	.	.	.
C/C=C(/C)C(=O)O[C@@H]1[C@H](OC(C)=O)c2c(ccc3ccc(=O)oc23)OC1(C)C	i	i	3	-5	-60	0	.	.	.
COc1ccccc1C(=O)Nc1c(C(=O)N2CCN(C)CC2)oc2ccccc12	.	i	.	0	7	1	.	.	.
CCN1CCN(Cc2ccc(NC(=O)c3ccc(C)c(NC(=O)C(=O)c4c[nH]c5ccccc45)c3)cc2C(F)(F)F)CC1	i	i	2	1	63*	0	0	6.3*	.
SMILES	HSV augment	Rce1 inh	GSK3A inh	GSK3beta inhib	Hep lipid drop	STK33 kinase inh	Hep lipid conf	AML12 tox img	AML12 tox conf
O=C(Nc1cccc(C(F)(F)F)c1)c1cc2ncc(Br)cn2n1	i	.	-2	.	8	-1	.	.	.
CCOC(=O)Cc1csc(NC(=O)Cn2c(=O)oc3ccccc32)n1	i	i	2	0	9	-2	.	.	.
O=C(CN1CCN(C(=O)CNC(=O)c2ccc3c(c2)OCO3)CC1)Nc1cccc(F)c1	.	.	-3	.	.	-2	.	.	.
Cc1cc(C)c2nc(SCC(=O)N3CC(=O)Nc4ccccc43)c(C#N)cc2c1	.	i	1	-3	163*	-1	-307	22*	.
CC1CCCN(C(=O)c2ccc3c(c2NCCO)C(=O)c2ccccc2C3=O)C1 (stereo unspecified)	i	i	-1	-2	54*	-3	105*	-0.19	33
Cc1cc2c(cc1S(=O)(=O)Nc1cccc(C)c1C)n(C)c(=O)c(=O)n2C	.	i	9	3	54*	5	66	-0.54	.
Cc1cccc(-c2nc(S(=O)(=O)c3ccc(F)cc3)c(NCCCN3CCOCC3)o2)c1	.	i	2	-6	-36	-1	.	.	.
COc1ccc2nc(NC(=O)CSc3nccc(C)n3)sc2c1	i	i	15	-15	.	3	.	.	.
CN(Cc1c(C(=O)N/N=C/c2ccccc2)nnn1-c1nonc1N)c1ccccc1	.	i	-6	-20	15	-1	.	.	.
O=C(Nc1oc2ccccc2c(=O)c1-c1ccc(Cl)cc1)c1ccco1	.	i	.	1	-7	-1	.	.	.
COc1ccc(CCNC(=O)Cc2cccc(C(F)(F)F)c2)cc1OC	.	i	0	0	64*	-2	84*	-1.3	12
O=C1NC(NS(=O)(=O)c2ccccc2)(C(F)(F)F)C(=O)N1Cc1ccccc1 (stereo unspecified)	.	i	-1	0	14	1	.	.	.
COCCNC(=O)c1cc(-c2ccccc2)nn1CC1CC(c2cccc([N+](=O)[O-])c2)=NO1 (stereo unspecified)	i	i	-1	-1	.	1	.	.	.

Screening results deposited in PubChem by several laboratories.
